Reference: ChEMBL document CHEMBL1138483, “Toward second generation hepatitis C virus NS3 serine protease inhibitors: discovery of novel P4 modified analogues with improved potency and pharmacokinetic profile” (J Med Chem, 2009)

Experiments:
[1] = Binding affinity to HCV NS3 protease by spectrophotometry; design: species or system Hepacivirus hominis
Hepatitis C virus = test: Antiviral activity against HCV replication in human hepatoma cells by replicon assay; type: functional, Hepacivirus hominis
[2] = AUC (0 to 6 hrs) in rat at 10 mg/kg, po; type: ADME, organism-based; design: time < 6 hr, dose 10 mg/kg, route oral; conditions: plasma
[3] = Drug level in rat liver at 10 mg/kg, po after 6 hrs; type: ADME, organism-based; design: dose 10 mg/kg, route oral; conditions: read-out: Drug uptake
Method in brief: (§1)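 Oral dosing in rats at 10 mpk as a suspension in 0.4% HPMC; liver concentration measured in ng/g tissue at 1 h or 6 h after dosing.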

[4] = AUC in po dosed rat; type: ADME, organism-based; conditions: plasma
Rattus norvegicus = test: AUC in rat at 10 mg/kg, po; type: ADME, organism-based, Plasma; design: dose 10 mg/kg, route oral; conditions: in vivo
[5] = Drug level in rat liver at 10 mg/kg, po after 1 hr; type: ADME, organism-based; design: dose 10 mg/kg, route oral; conditions: read-out: Drug uptake; method in brief: as §1
[6] = Bioavailability in rat at 10 mg/kg, po; type: ADME, organism-based; conditions: in vivo
[7] = AUC (0 to 24 hrs) in rat at 10 mg/kg, po; type: ADME, organism-based; design: time < 24 hr, dose 10 mg/kg, route oral; conditions: plasma

SMILES	Ki [1]	EC90 (Hepatitis C virus)	also measured
COC[C@@H](NC(=O)N[C@H](C(=O)N1C[C@H]2[C@@H]([C@H]1C(=O)NC(CC1CCC1)C(=O)C(N)=O)C2(C)C)C1(C)CCCCC1)C(C)C (stereo not given in full)	12 nM	200 nM	
CC(C)(C)NC(=O)OC[C@@H](NC(=O)N[C@H](C(=O)N1C[C@H]2[C@@H]([C@H]1C(=O)NC(CC1CCC1)C(=O)C(N)=O)C2(C)C)C1Cc2ccccc2C1)C(C)(C)C (stereo not given in full)	12 nM	200 nM	
CCNC(=O)OC[C@@H](NC(=O)N[C@H](C(=O)N1C[C@H]2[C@@H]([C@H]1C(=O)NC(CC1CC1)C(=O)C(N)=O)C2(C)C)C1Cc2ccccc2C1)C(C)(C)C (stereo not given in full)	7 nM	200 nM	
CC(C)(C)[C@H](NC(=O)N[C@H](COCc1ccccc1)C(C)(C)C)C(=O)N1C[C@H]2[C@@H]([C@H]1C(=O)NC(CC1CCC1)C(=O)C(N)=O)C2(C)C (stereo not given in full)	130 nM		
C=CCNC(=O)C(=O)C(CC1CC1)NC(=O)[C@@H]1[C@@H]2[C@H](CN1C(=O)[C@@H](NC(=O)N[C@H](COC(=O)NCC)C(C)(C)C)C1Cc3ccccc3C1)C2(C)C (stereo not given in full)	50 nM	400 nM	
C#CCCC(NC(=O)[C@@H]1[C@@H]2[C@H](CN1C(=O)[C@@H](NC(=O)N[C@H](COC(=O)NCC(C)C)C(C)(C)C)C1(C)CCCCC1)C2(C)C)C(=O)C(=O)NCC=C (stereo not given in full)	9 nM	70 nM	AUC(0-t) at 6 h [2]: 4.9 µM·h; concentration at 6 h [3]: 750 ng/g
C#CCCC(NC(=O)[C@@H]1[C@@H]2[C@H](CN1C(=O)[C@@H](NC(=O)N[C@H](COC(=O)NCC)C1CCCCC1)C1(C)CCCCC1)C2(C)C)C(=O)C(=O)NCC=C (stereo not given in full)	13 nM	200 nM	
COC[C@@H](NC(=O)N[C@H](C(=O)N1C[C@H]2[C@@H]([C@H]1C(=O)NC(CC1CCC1)C(=O)C(N)=O)C2(C)C)C1(C)CCCC1)C(C)(C)C (stereo not given in full)	22 nM	400 nM	
COC[C@@H](NC(=O)N[C@H](C(=O)N1C[C@H]2[C@@H]([C@H]1C(=O)NC(CC1CCC1)C(=O)C(N)=O)C2(C)C)C(C)(C)C)C(C)(C)C (stereo not given in full)	120 nM		
C=CCNC(=O)C(=O)C(CCC)NC(=O)[C@@H]1[C@@H]2[C@H](CN1C(=O)[C@@H](NC(=O)N[C@H](COC(=O)NCC1CCCCC1)C(C)(C)C)C1(C)CCCCC1)C2(C)C (stereo not given in full)	130 nM		
CC(C)(C)OCC1(NC(=O)N[C@H](C(=O)N2C[C@H]3[C@@H]([C@H]2C(=O)NC(CC2CCC2)C(=O)C(N)=O)C3(C)C)C2(C)CCCCC2)CCCCC1 (stereo not given in full)	120 nM		
C=CCNC(=O)C(=O)C(CCC)NC(=O)[C@@H]1[C@@H]2[C@H](CN1C(=O)[C@@H](NC(=O)N[C@H](COC(=O)NCC)C1CCCCC1)C1(C)CCCCC1)C2(C)C (stereo not given in full)	84 nM		
C=CCNC(=O)C(=O)C(CCC)NC(=O)[C@@H]1[C@@H]2[C@H](CN1C(=O)[C@@H](NC(=O)N[C@H](COC(=O)NCC)C(C)(C)C)C1Cc3ccccc3C1)C2(C)C (stereo not given in full)	33 nM	400 nM	AUC(0-t) at 6 h [2]: 0.7 µM·h
COC[C@@H](NC(=O)N[C@H](C(=O)N1C[C@H]2[C@@H]([C@H]1C(=O)NC(CC1CCC1)C(=O)C(N)=O)C2(C)C)C1(C)CCCCC1)C(C)(C)C (stereo not given in full)	24 nM	150 nM	
COC[C@@H](NC(=O)N[C@H](C(=O)N1C[C@H]2[C@@H]([C@H]1C(=O)NC(CC1CCC1)C(=O)C(N)=O)C2(C)C)C1Cc2ccccc2C1)C(C)(C)C (stereo not given in full)	15 nM	200 nM	AUC [4]: 0.1 µM·h
CCNC(=O)OC[C@@H](NC(=O)N[C@H](C(=O)N1C[C@H]2[C@@H]([C@H]1C(=O)NC(CC1CCC1)C(=O)C(N)=O)C2(C)C)C1Cc2ccccc2C1)C(C)(C)C (stereo not given in full)	7 nM	100 nM	AUC (Rattus norvegicus): 0.3 µM·h; concentration at 1 h [5]: 244 ng/g
C#CCCC(NC(=O)[C@@H]1[C@@H]2[C@H](CN1C(=O)[C@@H](NC(=O)N[C@H](COC(=O)NCC1CCCCC1)C(C)(C)C)C1(C)CCCCC1)C2(C)C)C(=O)C(=O)NCC=C (stereo not given in full)	20 nM	250 nM	
C=CCNC(=O)C(=O)C(CCC)NC(=O)[C@@H]1[C@@H]2[C@H](CN1C(=O)[C@@H](NC(=O)N[C@H](COC(=O)NCC(C)C)C(C)(C)C)C1(C)CCCCC1)C2(C)C (stereo not given in full)	58 nM		
COC[C@@](C)(CC(C)C)NC(=O)N[C@H](C(=O)N1C[C@H]2[C@@H]([C@H]1C(=O)NC(CC1CCC1)C(=O)C(N)=O)C2(C)C)C1(C)CCCCC1 (stereo not given in full)	50 nM		
C=CCNC(=O)C(=O)C(CCC)NC(=O)[C@@H]1[C@@H]2[C@H](CN1C(=O)[C@@H](NC(=O)N[C@H](COC(=O)NC(C)C)C(C)(C)C)C1(C)CCCCC1)C2(C)C (stereo not given in full)	24 nM	150 nM	AUC(0-t) at 6 h [2]: 6.6 µM·h; concentration at 6 h [3]: 808 ng/g
C=CCNC(=O)C(=O)C(CCCC)NC(=O)[C@@H]1[C@@H]2[C@H](CN1C(=O)[C@@H](NC(=O)N[C@H](COC(=O)NCC)C(C)(C)C)C1(C)CCCCC1)C2(C)C (stereo not given in full)	28 nM	400 nM	

SMILES	Ki [1]	EC90 (Hepatitis C virus)	also measured
CCNC(=O)OC[C@@H](NC(=O)N[C@H](C(=O)N1C[C@H]2[C@@H]([C@H]1C(=O)NC(CC1CCC1)C(=O)C(N)=O)C2(C)C)C(C)(C)C)C(C)(C)C (stereo not given in full)	9 nM	250 nM	
CC(C)(C)NC(=O)N[C@H](C(=O)N1C[C@H]2[C@@H]([C@H]1C(=O)NC(CC1CCC1)C(=O)C(N)=O)C2(C)C)C(C)(C)C (stereo not given in full) [BOCEPREVIR]	14 nM	350 nM	
C=CCNC(=O)C(=O)C(CCC)NC(=O)[C@@H]1[C@@H]2[C@H](CN1C(=O)[C@@H](NC(=O)N[C@H](COC(=O)NCC)C(C)(C)C)C1(C)CCCCC1)C2(C)C (stereo not given in full)	28 nM	150 nM	
C#CCCC(NC(=O)[C@@H]1[C@@H]2[C@H](CN1C(=O)[C@@H](NC(=O)N[C@H](COC(=O)NCC)C(C)(C)C)C1(C)CCCCC1)C2(C)C)C(=O)C(=O)NCCC (stereo not given in full)	16 nM	200 nM	
CN(C)C(=O)OC[C@@H](NC(=O)N[C@H](C(=O)N1C[C@H]2[C@@H]([C@H]1C(=O)NC(CC1CCC1)C(=O)C(N)=O)C2(C)C)C1Cc2ccccc2C1)C(C)(C)C (stereo not given in full)	23 nM	300 nM	
CCNC(=O)OC[C@@H](NC(=O)N[C@H](C(=O)N1C[C@H]2[C@@H]([C@H]1C(=O)NC(CC1CCC1)C(=O)C(N)=O)C2(C)C)C1(C)CCCCC1)C(C)(C)C (stereo not given in full)	8 nM	150 nM	
C#CCCC(NC(=O)[C@@H]1[C@@H]2[C@H](CN1C(=O)[C@@H](NC(=O)N[C@H](COC(=O)NCC)C(C)(C)C)C1Cc3ccccc3C1)C2(C)C)C(=O)C(=O)NCC=C (stereo not given in full)	10 nM	550 nM	
C#CCCC(NC(=O)[C@@H]1[C@@H]2[C@H](CN1C(=O)[C@@H](NC(=O)N[C@H](COC(=O)NC(C)C)C(C)(C)C)C1(C)CCCCC1)C2(C)C)C(=O)C(=O)NCC=C (stereo not given in full)	8 nM	150 nM	AUC(0-t) at 6 h [2]: 7.9 µM·h; concentration at 6 h [3]: 1110 ng/g
C=CCNC(=O)C(=O)C(CCC)NC(=O)[C@@H]1[C@@H]2[C@H](CN1C(=O)[C@@H](NC(=O)N[C@H](COC(=O)NCC1CC1)C(C)(C)C)C1(C)CCCCC1)C2(C)C (stereo not given in full)	32 nM	100 nM	
CCC[C@@](C)(COC)NC(=O)N[C@H](C(=O)N1C[C@H]2[C@@H]([C@H]1C(=O)NC(CC1CCC1)C(=O)C(N)=O)C2(C)C)C1(C)CCCCC1 (stereo not given in full)	170 nM		
CC(C)(C)OC[C@@H](NC(=O)N[C@H](C(=O)N1C[C@H]2[C@@H]([C@H]1C(=O)NC(CC1CCC1)C(=O)C(N)=O)C2(C)C)C1(C)CCCCC1)C(C)(C)C (stereo not given in full)	100 nM		
C=CCNC(=O)C(=O)C(CCC)NC(=O)[C@@H]1[C@@H]2[C@H](CN1C(=O)[C@@H](NC(=O)NC1(COC(=O)NCC)CCCCC1)C1(C)CCCCC1)C2(C)C (stereo not given in full)	210 nM	700 nM	
C#CCCC(NC(=O)[C@@H]1[C@@H]2[C@H](CN1C(=O)[C@@H](NC(=O)N[C@H](COC(=O)NCC1CC1)C(C)(C)C)C1(C)CCCCC1)C2(C)C)C(=O)C(=O)NCC=C (stereo not given in full)	7 nM	70 nM	AUC(0-t) at 6 h [2]: 5 µM·h; concentration at 6 h [3]: 581 ng/g
CC(C)NC(=O)OC[C@@H](NC(=O)N[C@H](C(=O)N1C[C@H]2[C@@H]([C@H]1C(=O)NC(CC1CCC1)C(=O)C(N)=O)C2(C)C)C1Cc2ccccc2C1)C(C)(C)C (stereo not given in full)	9 nM	200 nM	
CNC(=O)OC[C@@H](NC(=O)N[C@H](C(=O)N1C[C@H]2[C@@H]([C@H]1C(=O)NC(CC1CCC1)C(=O)C(N)=O)C2(C)C)C1Cc2ccccc2C1)C(C)(C)C (stereo not given in full)	9 nM	200 nM	
C=CCNC(=O)C(=O)C(CCCC)NC(=O)[C@@H]1[C@@H]2[C@H](CN1C(=O)[C@@H](NC(=O)N[C@H](COC(=O)NCC)C(C)(C)C)C1Cc3ccccc3C1)C2(C)C (stereo not given in full)	23 nM	400 nM	
C#CCCC(NC(=O)[C@@H]1[C@@H]2[C@H](CN1C(=O)[C@@H](NC(=O)N[C@H](COC(=O)NCC)C(C)(C)C)C1(C)CCCCC1)C2(C)C)C(=O)C(=O)NCC=C (stereo not given in full)	9 nM	150 nM	bioavailability [6]: 43%; AUC(0-t) at 24 h [7]: 26 µM·h; concentration at 6 h [3]: 1110 ng/g
CCNC(=O)OC[C@@H](NC(=O)N[C@H](C(=O)N1C[C@H]2[C@@H]([C@H]1C(=O)NC(CC1CCC1)C(=O)C(N)=O)C2(C)C)C1CCCCC1)C(C)(C)C (stereo not given in full)	10 nM	600 nM	
COC[C@@H](NC(=O)N[C@H](C(=O)N1C[C@H]2[C@@H]([C@H]1C(=O)NC(CC1CCC1)C(=O)C(N)=O)C2(C)C)C1CCCCC1)C(C)(C)C (stereo not given in full)	30 nM	300 nM	
C#CCCC(NC(=O)[C@@H]1[C@@H]2[C@H](CN1C(=O)[C@@H](NC(=O)NC1(COC(=O)NCC)CCCCC1)C1(C)CCCCC1)C2(C)C)C(=O)C(=O)NCC=C (stereo not given in full)	9 nM	600 nM	
C#CCCC(NC(=O)[C@@H]1[C@@H]2[C@H](CN1C(=O)[C@@H](NC(=O)N[C@H](COC(=O)NCC)C(C)(C)C)C1(C)CCCCC1)C2(C)C)C(=O)C(=O)NCC (stereo not given in full)	21 nM	200 nM	
